This sample holds only a part of the variants without activity.
B1: tRNA (parent)
chain: GUUCCGUUGGCGUAAUGGUAACGCGUCUCCCUCCUAAGGAGAAGACUGCGGGUUCGAGUCCCGUACGGAACG

Variants of: B1
Experiment: yeast fitness relative to wild type (ratio to wild type); higher = fitter; tRNA-Arg(CCU), competitive growth, 37 C, YPD
Method in brief: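 Changes in genotype frequencies gave Darwinian fitness relative to wild type. Frequencies were read by 100-nucleotide paired-end sequencing of gene amplicons before and after pooled Saccharomyces cerevisiae strains, carrying tRNA-Arg(CCU) gene variants at the native locus, were competed in YPD at 37°C for 24 hours in six replicates. A genotype was kept only with ≥ 100 starting reads, and estimates < 0.5 were set to 0.5.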

Going from G17A A37C G58A to U16G A36U, the yeast fitness rises from 0.551 to 0.589.

Going from U16G G25C C46U G50A to U16G G67U, the yeast fitness rises from 0.581 to 0.774.

Going from U16C U53A to G17A A45G A65U, the yeast fitness falls from 0.611 to 0.559.

First: U16G A45U
Second: U16G A45G
The yeast fitness of the first is lower: 0.969 for the first, 1 for the second.

U16C U35G G48C C66U and U16C G25U U32C A69C cannot be ordered by yeast fitness: no more than 0.5 for the first, no more than 0.5 for the second.

Going from U16G G38A U54C A65U to G17A A37G, the yeast fitness rises from no more than 0.5 to 0.606.

Going from U16G C61U C66G to U16G C22A A57G, the yeast fitness falls from 0.569 to no more than 0.5.

First: G17A A20G G41A
Second: G17A A21C C29G A70U
The yeast fitness of the first is higher: 0.593 for the first, no more than 0.5 for the second.

U16G C46A G56C A70G and G17A A20G U28A U35A A70C cannot be ordered by yeast fitness: no more than 0.5 for the first, no more than 0.5 for the second.

Going from G17A C22G C27A A45U G56C G63C G67C to U16G C46U A65C, the yeast fitness rises from no more than 0.5 to 1.13.

Compared with U16G C22G A65U, U16G C49U G63A is higher in yeast fitness: 0.722 for the first, 0.994 for the second.

Going from U16G C31G C61A C66U to U16G A21G C31U, the yeast fitness rises from no more than 0.5 to 0.985.

First: G17A A36U C46U
Second: U16G G51C A65C
The yeast fitness of the first is lower: no more than 0.5 for the first, 0.635 for the second.

U16C U26A G38C U47A C49A and U16G C30U A65U cannot be ordered by yeast fitness: no more than 0.5 for the first, no more than 0.5 for the second.

First: U16C U54A
Second: U16G C61U A69C
The yeast fitness of the first is higher: 0.685 for the first, 0.644 for the second.

Compared with U16G G63A, U16C U26A G38C is lower in yeast fitness: 0.937 for the first, no more than 0.5 for the second.

First: G17A A21C
Second: U16G G25A U28G C34U G63C
The yeast fitness of the first is higher: 0.67 for the first, no more than 0.5 for the second.

U16G C33U G44C and U16G G18C U59A A65U C66A cannot be ordered by yeast fitness: no more than 0.5 for the first, no more than 0.5 for the second.

Going from U16C G41A C49U to U16C U19A U47A C61A, the yeast fitness rises from 0.605 to 0.792.

First: U16G U28A A42U U54A
Second: U16G U26A C34U G50A
The yeast fitness of the first is lower: no more than 0.5 for the first, 0.552 for the second.

Going from U16G C24U U28C A36C U59C A65C to G17A A37C A69C, the yeast fitness rises from no more than 0.5 to 0.648.

Going from G17A C22A C31A C33A C49A to U16G C29U C55G, the yeast fitness falls from 0.573 to no more than 0.5.

Going from G17A A65U to U16C U26C G58A, the yeast fitness rises from 0.805 to 1.11.

Compared with U16G C22U C62U, U16C G68C is higher in yeast fitness: 0.645 for the first, 0.834 for the second.

First: U16C G68A
Second: U16G A20U G38A G67A A69U
The yeast fitness of the first is higher: 0.767 for the first, no more than 0.5 for the second.

Going from U16G G23A A40U to G17A A20G G25C C34U C46G G63A A65C, the yeast fitness rises from no more than 0.5 to 0.561.

Compared with G17A A36G C66U, U16G A40G is higher in yeast fitness: 0.65 for the first, 0.935 for the second.

Going from U16C G67C to G17A A40U G52A C60U G63C, the yeast fitness falls from 0.861 to no more than 0.5.

First: U16G A21U A40C G58C A65C C66G
Second: U16G C22U G25A
The yeast fitness of the first is higher: 0.515 for the first, no more than 0.5 for the second.

Compared with U16G A42U, U16G G51A is lower in yeast fitness: 0.994 for the first, 0.783 for the second.

Going from U16C U28C A37C G56A U59C to U16G C22G U47G, the yeast fitness rises from no more than 0.5 to 0.557.

First: U16G C46U U53C A69C
Second: U16C U26A A43U C62U
The yeast fitness of the first is higher: 0.711 for the first, no more than 0.5 for the second.

First: U16G A20C G41A C55U
Second: U16G G52A
The yeast fitness of the first is lower: no more than 0.5 for the first, 0.668 for the second.

First: U16G C22G U32C
Second: U16C U26A G67C
The yeast fitness of the first is higher: 0.767 for the first, 0.657 for the second.

Compared with U16G G17C A43U G52C, G17A A42G U64A is higher in yeast fitness: no more than 0.5 for the first, 0.58 for the second.

Going from U16C G51A A65U A70G to G17A A69C A70C, the yeast fitness rises from no more than 0.5 to 0.588.

Going from U16C G52A G56C to U16G G68A, the yeast fitness rises from no more than 0.5 to 0.967.

G17A A21G U26C C62U and U16C U32C G39C cannot be ordered by yeast fitness: no more than 0.5 for the first, no more than 0.5 for the second.

First: U16G G48A
Second: G17A C22A A36G A45C C46U
The yeast fitness of the first is higher: 0.903 for the first, no more than 0.5 for the second.

Compared with U16G A43U G50C, G17A A42U U59C is lower in yeast fitness: 0.576 for the first, no more than 0.5 for the second.

Going from G17A A37C G52A G56A G63C to G17A A20C C24U, the yeast fitness rises from no more than 0.5 to 0.562.

First: U16C G51A A65U
Second: U16G G23C U35C G63A
The yeast fitness of the first is higher: 0.572 for the first, no more than 0.5 for the second.

G17A A45U G52A and G17A C22A A45C G67C cannot be ordered by yeast fitness: no more than 0.5 for the first, no more than 0.5 for the second.

Compared with U16G G39A A45C C61A A69U, U16C U35C A57C is higher in yeast fitness: no more than 0.5 for the first, 0.532 for the second.

Going from U16G G56C to G17A A45G, the yeast fitness rises from no more than 0.5 to 0.875.

Going from U16G G44C to U16C G56A G68A, the yeast fitness falls from 0.912 to 0.69.

Compared with U16C U47C, U16C U28C G52C is lower in yeast fitness: 0.899 for the first, no more than 0.5 for the second.

U16C U59C G67A and U16G U19G C29G G50C C66U cannot be ordered by yeast fitness: no more than 0.5 for the first, no more than 0.5 for the second.

First: G17A A57U
Second: U16G A20U
The yeast fitness of the first is higher: 0.644 for the first, 0.642 for the second.

Going from U16G U47A U54A A57U U64A A69U to U16G A42G G48A, the yeast fitness falls from 0.678 to no more than 0.5.

Compared with U16C U35C, U16G C34U A40G A43G C62A A69C is lower in yeast fitness: 0.609 for the first, no more than 0.5 for the second.

Going from U16G G18C A21U to U16G U32C, the yeast fitness rises from 0.59 to 0.915.

First: U16C U19A C29U
Second: U16G A65U
The yeast fitness of the first is lower: 0.615 for the first, 0.876 for the second.

Compared with U16G C27G, U16C G44C C66U is lower in yeast fitness: 0.639 for the first, no more than 0.5 for the second.

Going from G17A C22A G25A to G17A A45U G52A A70U, the yeast fitness rises from 0.501 to 0.535.

U16G C49U G56C and U16G U32G C46U C49U cannot be ordered by yeast fitness: no more than 0.5 for the first, no more than 0.5 for the second.

Going from U16C G48C to G17A A40C, the yeast fitness falls from 0.894 to 0.668.

G17A A42G G50A and G17A A20G U53A cannot be ordered by yeast fitness: no more than 0.5 for the first, no more than 0.5 for the second.

U16C G48C A57C and U16G C34G A42G C49G U64A cannot be ordered by yeast fitness: no more than 0.5 for the first, no more than 0.5 for the second.

Compared with G17A A42C A70C, G17A C22G C27A A36G is lower in yeast fitness: 0.688 for the first, no more than 0.5 for the second.

U16G A21G C30U A37C and G17A A20G A36C A37C U53G A70C cannot be ordered by yeast fitness: no more than 0.5 for the first, no more than 0.5 for the second.

First: G17A A37U U47A G68C
Second: U16G C60G
The yeast fitness of the first is lower: 0.645 for the first, 0.658 for the second.

U16G A37U A45C and G17A A20C G25A C66A G68C cannot be ordered by yeast fitness: no more than 0.5 for the first, no more than 0.5 for the second.

Compared with U16C G44A, G17A A43G A45G C62G is lower in yeast fitness: 1.06 for the first, no more than 0.5 for the second.

U16G G39C A42U U54C C55G U64A and U16C U47A G52A cannot be ordered by yeast fitness: no more than 0.5 for the first, no more than 0.5 for the second.

Compared with G17A A20G C27G A36C U47A G68A, U16C U47A C49A C62U is higher in yeast fitness: no more than 0.5 for the first, 0.778 for the second.

First: G17A A70U
Second: U16C U26C A40C A43G G44A
The yeast fitness of the first is higher: 0.864 for the first, no more than 0.5 for the second.

First: G17A A21G C49U C60A G63A
Second: G17A A20C G25A
The yeast fitness of the first is higher: 0.529 for the first, 0.506 for the second.

Compared with G17A A20G C34U C55G, U16C G50A is higher in yeast fitness: no more than 0.5 for the first, 0.799 for the second.

First: U16C U32G G56C G68A
Second: U16C G63A
The yeast fitness of the first is lower: no more than 0.5 for the first, 0.884 for the second.

Going from U16G G18C U59A A65U to G17A A20C G44C, the yeast fitness falls from 0.687 to 0.617.

Compared with G17A C22A U35C A45C C46U, U16C U32G C34G U53A G63C is lower in yeast fitness: 0.537 for the first, no more than 0.5 for the second.

First: U16G C29G G58A
Second: G17A A20G C30A
The yeast fitness of the first is lower: 0.59 for the first, 0.628 for the second.

First: U16G C61U
Second: U16G C31G G48C A57U
The yeast fitness of the first is higher: 0.75 for the first, no more than 0.5 for the second.

First: U16G A45U U54C U64A
Second: U16G C62U
The yeast fitness of the first is lower: no more than 0.5 for the first, 0.853 for the second.

Going from U16C G44A C49U U54C G56C to U16G C24U U28C A36C A65C, the yeast fitness rises from no more than 0.5 to 0.58.

First: U16G A37G G51C C62G
Second: U16G C62U A70C
The yeast fitness of the first is lower: no more than 0.5 for the first, 0.565 for the second.

Going from U16G C30A G51C G56C C62G to U16C U54A C66U, the yeast fitness falls from 0.65 to no more than 0.5.

Compared with U16G C29U, U16G C22G A37G A43G G68A is lower in yeast fitness: 0.806 for the first, no more than 0.5 for the second.

G17A A21G U26C C66A and U16C U28C C55U A57C G58A cannot be ordered by yeast fitness: no more than 0.5 for the first, no more than 0.5 for the second.

Compared with U16G G23C U35C, U16G C31A C60A G67A is higher in yeast fitness: 0.655 for the first, 0.678 for the second.

Going from U16G G44A C62U to U16G C29U C31A A57C G67C, the yeast fitness falls from 0.652 to no more than 0.5.

Going from U16C U26C to U16C U26A, the yeast fitness rises from 0.884 to 0.973.

U16C U59A C62A G67C showed a yeast fitness of no more than 0.5.
